Measurements from ChEMBL document CHEMBL2046280, “Discovery of the novel potent and selective FLT3 inhibitor 1-{5-[7-(3- morpholinopropoxy)quinazolin-4-ylthio]-[1,3,4]thiadiazol-2-yl}-3-p-tolylurea and its anti-acute myeloid leukemia (AML) activities in vitro and in vivo” (J Med Chem, 2012).

Assays:
HCT-116 = assay: Cytotoxicity against FLT3-independent human HCT116 cells after 72 hrs by MTT assay; assay type: functional, cell-based; conditions: HCT-116, 72 h
Outline: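 Adherent lines at 2−5 × 10³ cells/well were allowed to settle 24 h, then the medium was replaced with serial inhibitor dilutions for 72 h. MTT was added for 2−4 h, followed by dissolution in 100% DMSO. OD read at 570 nm. Viability relative to 0.1% DMSO controls; triplicate. Grown in RPMI 1640 or DMEM with 10% FBS, 5% CO₂, 37 °C.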

MV4-11 [1] = assay: Cytotoxicity against FLT3-dependent human MV4-11 cells after 72 hrs by MTT assay; assay type: functional, cell-based; conditions: MV4-11, 72 h
Outline: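 Leukemia cells at 1−4 × 10⁴ per well were exposed to increasing inhibitor concentrations for 72 h at 37 °C. MTT was then added for 2−4 h, and cells were lysed with 20% acidified SDS. OD read at 570 nm. Viability relative to 0.1% DMSO controls; triplicate. MV4-11 grown in IMDM, others in RPMI 1640 or DMEM with 10% FBS.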

[2] = Cmax in Sprague-Dawley rat at 40 mg/kg, ip; assay type: ADME, organism-based; set-up: dose 40 mg/kg, route intraperitoneal; conditions: in vivo
Outline: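 Male Sprague−Dawley rats (200−250 g), n = 3, fasted overnight, with a femoral-vein catheter for blood sampling. Single 40 mg/kg ip dose; plasma drug levels measured by LC-MS/MS.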

MV4-11 [3] = assay: Antitumor activity against human MV4-11 cells xenografted in NOD-SCID mouse assessed as tumor growth inhibition at 50 mg/kg, ip once daily for 21 days measured every 3 days; assay type: functional; conditions: MV4-11, ip, route intraperitoneal, read-out: GI
[4] = molecular target: T1, Receptor-type tyrosine-protein kinase FLT3 (Homo sapiens, UniProt P36888); assay: Inhibition of human FLT3
T1 sequence (P36888 whole entry): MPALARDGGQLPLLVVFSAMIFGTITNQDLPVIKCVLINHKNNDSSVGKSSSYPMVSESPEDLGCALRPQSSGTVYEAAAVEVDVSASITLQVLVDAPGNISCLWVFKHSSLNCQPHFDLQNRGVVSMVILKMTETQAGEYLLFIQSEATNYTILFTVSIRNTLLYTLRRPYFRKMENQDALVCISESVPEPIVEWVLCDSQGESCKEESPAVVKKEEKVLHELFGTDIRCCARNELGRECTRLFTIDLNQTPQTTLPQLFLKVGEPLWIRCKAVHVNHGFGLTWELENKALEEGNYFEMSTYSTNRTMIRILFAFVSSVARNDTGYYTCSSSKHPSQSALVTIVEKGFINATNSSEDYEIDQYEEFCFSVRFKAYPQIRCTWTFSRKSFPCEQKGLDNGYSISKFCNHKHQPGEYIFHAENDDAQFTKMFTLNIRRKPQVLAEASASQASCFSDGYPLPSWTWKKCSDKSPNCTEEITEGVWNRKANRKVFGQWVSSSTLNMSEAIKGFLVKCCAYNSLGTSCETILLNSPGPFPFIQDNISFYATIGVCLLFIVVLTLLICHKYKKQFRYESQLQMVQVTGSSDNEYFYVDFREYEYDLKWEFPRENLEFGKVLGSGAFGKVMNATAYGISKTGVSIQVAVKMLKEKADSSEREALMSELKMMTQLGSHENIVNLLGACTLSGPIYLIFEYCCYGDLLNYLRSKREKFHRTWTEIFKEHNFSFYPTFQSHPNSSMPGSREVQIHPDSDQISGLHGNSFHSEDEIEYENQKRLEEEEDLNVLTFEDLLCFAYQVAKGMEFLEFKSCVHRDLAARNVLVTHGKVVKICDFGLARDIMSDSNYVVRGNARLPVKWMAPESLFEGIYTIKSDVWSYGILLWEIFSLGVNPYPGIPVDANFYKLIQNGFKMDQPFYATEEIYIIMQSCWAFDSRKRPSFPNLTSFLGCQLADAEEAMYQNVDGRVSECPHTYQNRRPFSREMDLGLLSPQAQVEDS
Outline: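 Human FLT3 kinase assayed across a dose−response series at 200 μM ATP.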

Row | Compound | IC50 (HCT-116) [µM] | IC50 (MV4-11 [1]) [µM] | Cmax [2] [ng/mL] | inhibition in vivo at 50 mg/kg (MV4-11 [3]) [%] | IC50 [4] [µM]
1 | COCCOc1cc2ncnc(Sc3nncs3)c2cc1OCCOC | > 10 | 1.35 | – | – | –
2 | C#Cc1cccc(NC(=O)Nc2nnc(Sc3ncnc4cc(OCCCN5CCOCC5)ccc34)s2)c1 | > 10 | 0.0003 | 2740 | < 50 | 0.006
3 | C=CC(=O)Nc1nnc(Sc2ncnc3cc(OCCCN4CCOCC4)ccc23)s1 | > 10 | 6 | – | – | –
4 | COc1cc2ncnc(Sc3nc(C)c(CC(=O)Nc4cc(Cl)cc(Cl)c4)s3)c2cc1OC | > 10 | 1.4 | – | – | –
5 | COCCOc1cc2ncnc(Sc3nccs3)c2cc1OCCOC | > 10 | 1.4 | – | – | –
6 | COCCOc1cc2ncnc(Sc3nc(C)c(CC(=O)Nc4ccc(C(F)(F)F)cc4)s3)c2cc1OCCOC | > 10 | 0.027 | – | – | –
7 | COc1cc2ncnc(Sc3nc(C)c(CC(=O)NCc4ccc(Cl)cc4)s3)c2cc1OC | > 10 | > 10 | – | – | –
8 | COc1cc2c(Sc3nccs3)ncnc2cc1OCCN1CCOCC1 | > 10 | 3 | – | – | –
9 | COCCOc1cc2ncnc(Sc3nc(C)c(CC(=O)Nc4cccc(C(F)(F)F)c4)s3)c2cc1OCCOC | > 10 | 0.025 | – | – | –
10 | COCCOc1cc2ncnc(Sc3nnc(NC(=O)Nc4cccc(Cl)c4)s3)c2cc1OCCOC | > 10 | 0.02 | – | – | –
11 | COCCOc1cc2ncnc(Sc3nc(C)c(CC(=O)Nc4cccc(Cl)c4)s3)c2cc1OCCOC | > 10 | 0.21 | – | – | –
12 | C#Cc1cccc(NC(=O)Nc2nnc(Sc3ncnc4cc(OCCOC)c(OCCOC)cc34)s2)c1 | > 10 | 0.005 | – | < 50 | –
13 | O=C(Nc1ccccc1)Nc1nnc(Sc2ncnc3cc(OCCCN4CCOCC4)ccc23)s1 | > 10 | 0.01 | – | – | –
14 | COc1cc2c(Sc3nccs3)ncnc2cc1OCCN1CCCCC1 | > 10 | 1.5 | – | – | –
15 | COc1cc2ncnc(Sc3nc(C)cs3)c2cc1OC | > 10 | 3.68 | – | – | –
16 | COCCOc1cc2ncnc(Sc3nnc(NC(=O)Nc4cccc(F)c4)s3)c2cc1OCCOC | > 10 | 0.4 | – | – | –
17 | O=C(Nc1cccc(Cl)c1)Nc1nnc(Sc2ncnc3cc(OCCCN4CCOCC4)ccc23)s1 | > 10 | 0.012 | – | – | –
18 | COc1cc2ncnc(Sc3nccs3)c2cc1OCCN1CCOCC1 | > 10 | 2.95 | – | – | –
19 | COCCOc1cc2ncnc(Sc3nc(CC(=O)Nc4cccc(C(F)(F)F)c4)cs3)c2cc1OCCOC | > 10 | 0.83 | – | – | –
20 | COc1cc2ncnc(Sc3nccs3)c2cc1OCCCN1CCOCC1 | > 10 | 1.02 | – | – | –
21 | COCCOc1cc2ncnc(Sc3nc(CC(=O)Nc4cccc(Cl)c4)cs3)c2cc1OCCOC | > 10 | 3.2 | – | – | –
22 | CCN(CC)CCNC(=O)c1c(C)[nH]c(/C=C2\C(=O)Nc3ccc(F)cc32)c1C [SUNITINIB] | – | 0.003 | – | – | –

Row | Compound | IC50 (HCT-116) [µM] | IC50 (MV4-11 [1]) [µM] | Cmax [2] [ng/mL] | inhibition in vivo at 50 mg/kg (MV4-11 [3]) [%] | IC50 [4] [µM]
23 | COCCOc1cc2ncnc(Sc3nc(CC(=O)Nc4ccc(C(F)(F)F)cc4)cs3)c2cc1OCCOC | > 10 | 2.88 | – | – | –
24 | COc1cc2ncnc(Sc3nccs3)c2cc1OCCN1CCCC1 | > 10 | 1.24 | – | – | –
25 | COCCOc1cc2ncnc(Sc3nc(C)c(CC(=O)NC4CC4)s3)c2cc1OCCOC | > 10 | 2.42 | – | – | –
26 | COc1cc2c(Sc3nccs3)ncnc2cc1OCCCN1CCOCC1 | > 10 | 1.15 | – | – | –
27 | COc1cc2ncnc(Sc3nc(C)c(CC(=O)Nc4ccc(NC(C)=O)cc4)s3)c2cc1OC | > 10 | > 5 | – | – | –
28 | COc1cc2ncnc(Sc3nccs3)c2cc1OCCN1CCCCC1 | > 10 | 1.61 | – | – | –
29 | COCCOc1cc2ncnc(Sc3nnc(NC(=O)Nc4ccc(C(F)(F)F)cc4)s3)c2cc1OCCOC | > 10 | 0.3 | – | – | –
30 | COCCOc1cc2ncnc(Sc3nnc(NC(=O)Nc4ccc(C)cc4)s3)c2cc1OCCOC | > 10 | 0.022 | – | – | –
31 | COc1cc2ncnc(Sc3nccs3)c2cc1OCCCN(C)C | > 10 | 1.13 | – | – | –
32 | COc1cc2c(N3CCN(C(=O)Nc4ccc(OC(C)C)cc4)CC3)ncnc2cc1OCCCN1CCCCC1 [TANDUTINIB] | – | 0.055 | – | – | –
33 | COCCOc1cc2ncnc(Sc3nc(C)c(CC(=O)Nc4cc(C)cc(C)c4)s3)c2cc1OCCOC | > 10 | 0.625 | – | – | –
34 | COc1cc2c(Sc3nccs3)ncnc2cc1OCCN1CCCC1 | > 10 | 1.6 | – | – | –
35 | COCCOc1cc2ncnc(Sc3nc(CC(=O)Nc4cc(C)cc(C)c4)cs3)c2cc1OCCOC | > 10 | 9.04 | – | – | –
36 | C=CC(=O)Nc1nnc(Sc2ncnc3cc(OCCOC)c(OCCOC)cc23)s1 | > 10 | > 10 | – | – | –
37 | COCCOc1cc2ncnc(Sc3nnc(NC(=O)Nc4cccc(Br)c4)s3)c2cc1OCCOC | > 10 | 0.022 | – | – | –
38 | COCCOc1cc2ncnc(Sc3nnc(NC(C)=O)s3)c2cc1OCCOC | > 10 | > 11 | – | – | –
39 | COCCOc1cc2ncnc(Sc3nc(C)c(CC(=O)Nc4nc5ccc(OC)cc5s4)s3)c2cc1OCCOC | > 10 | 1.9 | – | – | –
40 | COc1cc2ncnc(Sc3nc(C)c(CC(=O)Nc4cccc(Cl)c4)s3)c2cc1OC | > 10 | 0.45 | – | – | –
41 | COc1cc2ncnc(Sc3nccs3)c2cc1OC | > 10 | 1.14 | – | – | 0.007
42 | COc1cc2ncnc(Sc3nncs3)c2cc1OC | > 10 | 1.2 | – | – | 0.009
43 | COc1cc2ncnc(Sc3nc(C)c(CC(=O)Nc4cccc(C(F)(F)F)c4)s3)c2cc1OC | > 10 | 0.02 | – | – | –
